Data on 24 compounds can be found in ChEMBL document CHEMBL2157976, “Design, synthesis and biological activities of sorafenib derivatives as antitumor agents” (Bioorg Med Chem Lett, 2012).

The source made the active and inactive calls. The calls are words filed in the database; no cut-off is given here.

One experiment has as its system HCT-116. Description: Cytotoxicity against human HCT116 cells after 48 hrs by MTT assay. The experiment is classed as functional, cell-based. Conditions: HCT-116, 48 h. An outline of the steps:
(§1)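 All three human tumour lines were screened in parallel by MTT colorimetric viability assay, with sorafenib as positive control. Antiproliferative potency was expressed as IC50.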

Another experiment concerns PC-3. The experiment in a line: Cytotoxicity against human PC3 cells after 48 hrs by MTT assay. It counts as functional, cell-based. Conditions: PC-3, 48 h. The method in brief: as §1
A general note: Formazan colour is commonly taken as a measure of viable cells.

For the next experiment, the system named is MDA-MB-231. Description: Cytotoxicity against human MDA-MB-231 cells after 48 hrs by MTT assay. It counts as functional, cell-based. The settings on record: MDA-MB-231, 48 h. The method in brief:
as §1

A further experiment concerns Aorta. The experiment in a line: Antiangiogenic activity in Sprague-Dawley rat aortic ring assessed as inhibition of blood vessel formation at 0.1 uM after 6 days by inverted microscopic analysis. It counts as functional, tissue-based. An outline of the steps:
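Sprague-Dawley rat aortic segments were embedded in wells coated with growth factor-reduced Matrigel. They were cultured for 6 d with or without compound, and untreated wells served as control. Microvessel sprouting from the segments was scored.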

As to `CNC(=O)c1cc(Oc2cccc(NC(=S)Nc3ccc(OC(F)(F)F)cc3)c2)ccn1`, the results for the IC50 in the experiment on HCT-116, with PC-3 and in the experiment on MDA-MB-231 were 33.8 µM, 34.7 µM and > 100 µM, respectively.

In the case of `O=C(NCc1ccccc1)c1cc(Oc2cccc(NC(=S)Nc3cccc(C(F)(F)F)c3)c2)ccn1`, the IC50 – broadly, the midpoint of a concentration-inhibition curve – in the experiment on HCT-116 came out at 7.5 µM; with PC-3 it was 11 µM; with MDA-MB-231, 75 µM.

For `CC(C)NC(=O)c1cc(Oc2cccc(NC(=S)Nc3ccc(OC(F)(F)F)cc3)c2)ccn1`, the IC50 with HCT-116 was 18.1 µM; in the experiment on PC-3, 11.8 µM; in the experiment on MDA-MB-231 it was > 100 µM.

For the compound `O=C(NC1CC1)c1cc(Oc2cccc(NC(=S)Nc3cccc(C(F)(F)F)c3)c2)ccn1`, the IC50 came to 20.2 µM in the experiment on HCT-116, 22.1 µM with PC-3 and 34.8 µM in the experiment with MDA-MB-231.

As for `O=C(c1cc(Oc2cccc(NC(=S)Nc3ccc(Cl)c(C(F)(F)F)c3)c2)ccn1)N1CCCC1`, the IC50 in the experiment with HCT-116 worked out at 22.4 µM; with PC-3 it was 12.1 µM; with MDA-MB-231, 40.2 µM.

For the compound `CNC(=O)c1cc(Oc2cccc(NC(=S)Nc3ccc(Cl)cc3Cl)c2)ccn1`, the half-maximal inhibitory concentration (IC50) with HCT-116 was 41.2 µM; in the experiment with PC-3, 37.8 µM; in the experiment with MDA-MB-231, > 100 µM.

Take `CNC(=O)c1cc(Oc2cccc(NC(=S)Nc3ccc(Cl)c(C(F)(F)F)c3)c2)ccn1`: the values for the half-maximal inhibitory concentration (IC50) in the experiment on HCT-116, in the experiment with PC-3 and with MDA-MB-231 were 15.1 µM, 16.1 µM and 35.7 µM, respectively.

In the case of `CCNC(=O)c1cc(Oc2cccc(NC(=S)Nc3ccc(F)c(F)c3)c2)ccn1`, the IC50 was 30.3 µM in the experiment with HCT-116, 26.3 µM with PC-3 and > 100 µM with MDA-MB-231.

For the compound `O=C(c1cc(Oc2cccc(NC(=S)Nc3cccc(C(F)(F)F)c3)c2)ccn1)N1CCCC1`, the half-inhibitory concentration (IC50) was found to be 19.2 µM in the experiment on HCT-116, 27 µM with PC-3 and 35.4 µM with MDA-MB-231.

In the case of `CC(C)NC(=O)c1cc(Oc2cccc(NC(=S)Nc3ccc(Cl)cc3)c2)ccn1`, the IC50 was 22.1 µM with HCT-116, 21.2 µM in the experiment on PC-3 and 87.5 µM with MDA-MB-231.

`CCNC(=O)c1cc(Oc2cccc(NC(=S)Nc3cccc(C(F)(F)F)c3)c2)ccn1`: the half-maximal inhibitory concentration (IC50) in the experiment on HCT-116 came to 19.4 µM; in the experiment on PC-3 it was 18.3 µM; in the experiment with MDA-MB-231 it was 53.1 µM.

Regarding `CCNC(=O)c1cc(Oc2cccc(NC(=S)Nc3ccc(Cl)c(C(F)(F)F)c3)c2)ccn1`, the IC50 in the experiment with HCT-116 worked out at 6.9 µM; in the experiment with PC-3 it was 8.5 µM; in the experiment with MDA-MB-231, 22.1 µM. For the same compound, the inhibition result in the experiment with Aorta is “Active”.

Regarding `O=C(c1cc(Oc2cccc(NC(=S)Nc3ccc(OC(F)(F)F)cc3)c2)ccn1)N1CCCC1`, the IC50 was found to be 17.8 µM in the experiment on HCT-116, 34.1 µM with PC-3 and 37.8 µM in the experiment on MDA-MB-231.

Take `O=C(NC1CCCCC1)c1cc(Oc2cccc(NC(=S)Nc3cccc(C(F)(F)F)c3)c2)ccn1`: the IC50 in the experiment with HCT-116 was 8.4 µM; with PC-3, 16.8 µM; in the experiment with MDA-MB-231, > 100 µM.

Consider `O=C(NCc1ccccc1)c1cc(Oc2cccc(NC(=S)Nc3ccc(Cl)cc3)c2)ccn1`, for which the figures for the 50% inhibitory concentration (IC50) in the experiment with HCT-116, with PC-3 and with MDA-MB-231 were 16.5 µM, 15.8 µM and > 100 µM, respectively.

As to `O=C(NC1CCCCC1)c1cc(Oc2cccc(NC(=S)Nc3ccc(F)c(F)c3)c2)ccn1`, the half-inhibitory concentration (IC50) with HCT-116 was 8.9 µM; in the experiment on PC-3, 8.1 µM; with MDA-MB-231 it was > 100 µM. The inhibition entry in the experiment with Aorta is “Active”.

Regarding `CNC(=O)c1cc(Oc2cccc(NC(=S)Nc3cccc(C(F)(F)F)c3)c2)ccn1`, the half-inhibitory concentration (IC50) in the experiment on HCT-116 was 25.3 µM; in the experiment with PC-3 it was 24.5 µM; in the experiment with MDA-MB-231 it was > 100 µM.

On to `O=C(NC1CCCCC1)c1cc(Oc2cccc(NC(=S)Nc3ccc(Cl)c(C(F)(F)F)c3)c2)ccn1`, for which the IC50 in the experiment on HCT-116 turned out to be 2.8 µM; with PC-3, 2.2 µM; with MDA-MB-231, 34.2 µM. For the same compound, the inhibition result in the experiment on Aorta was “Active”.

With `CNC(=O)c1cc(Oc2ccc(NC(=O)Nc3ccc(Cl)c(C(F)(F)F)c3)cc2)ccn1` [SORAFENIB], the 50% inhibitory concentration (IC50) in the experiment with PC-3 worked out at 6.8 µM. Moreover, the inhibition result in the experiment with Aorta was “Active”.

For the compound `CNC(=O)c1cc(Oc2cccc(NC(=S)Nc3ccc(Cl)cc3)c2)ccn1`, the 50% inhibitory concentration (IC50) with HCT-116 was 39.4 µM; in the experiment on PC-3, 24.1 µM; in the experiment with MDA-MB-231, > 100 µM.

Regarding `CNC(=O)c1cc(Oc2cccc(NC(=S)Nc3ccc(F)c(F)c3)c2)ccn1`, the IC50 in the experiment on HCT-116 was 30.3 µM; with PC-3, 33.1 µM; in the experiment on MDA-MB-231, > 100 µM.

As for `O=C(NC1CC1)c1cc(Oc2cccc(NC(=S)Nc3ccc(Cl)c(C(F)(F)F)c3)c2)ccn1`, the IC50 is 9.3 µM in the experiment on HCT-116, 6.8 µM with PC-3 and 21.2 µM in the experiment with MDA-MB-231.

In the case of `O=C(NCc1ccccc1)c1cc(Oc2cccc(NC(=S)Nc3ccc(OC(F)(F)F)cc3)c2)ccn1`, the IC50 with HCT-116 is 7.4 µM; with PC-3 it was 6.8 µM; with MDA-MB-231, > 100 µM.

For the compound `O=C(c1cc(Oc2cccc(NC(=S)Nc3ccc(F)c(F)c3)c2)ccn1)N1CCCC1`, the 50% inhibitory concentration (IC50) in the experiment on HCT-116 was 52 µM; in the experiment with PC-3, 45.6 µM; in the experiment with MDA-MB-231 it was > 100 µM.
